According to ChEMBL document CHEMBL1122793, “Synthesis, characterization, and properties of a group of platinum (IV) complexes” (J Med Chem, 1984):

Assays:
Format in all cases: functional, cell-based
Settings in all cases: Mus musculus
L1210 [1] = assay: Compound was evaluated for antitumor activity against 10e 6 L1210 cells implanted intraperitoneally into mice after treatment on day 1
Summary of the method: (§1)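 Mice received 10⁶ L1210 ascites cells ip and were treated ip on day 1 only. Treatment groups had six mice. The optimal dose was recorded in mg/kg, and activity was recorded as the maximum percent T/C, as defined in ref 9.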

L1210 [2] = assay: Compound was evaluated for antitumor activity against 10e 6 L1210 cells implanted intraperitoneally into mice after treatment on days 1-9 (maximum percentage toxicity)
L1210 [3] = assay: Compound was evaluated for antitumor activity against 10e 6 L1210 cells implanted intraperitoneally into mice after treatment on day 1(maximum percentage toxicity)(reference 9); summary of the method: as §1
L1210 [4] = assay: Compound was evaluated for antitumor activity against 10e 6 L1210 cells implanted intraperitoneally into mice after treatment on days 1-9
L1210 [5] = assay: Compound was evaluated for antitumor activity against 10e 6 L1210 cells implanted intraperitoneally into mice after treatment on days 1-5 (maximum percentage toxicity)
Summary of the method: (§2)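 Mice were implanted ip with 10⁶ L1210 ascites cells and treated ip on days 1-5, with the dose given in mg/kg per injection. Groups had six mice each. The read-out was the optimal dose and the maximum percent T/C, as defined in ref 9.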

L1210 [6] = assay: Compound was evaluated for antitumor activity against 10e 6 L1210 cells implanted intraperitoneally into mice after treatment on day 1(reference 9); summary of the method: as §1
L1210 [7] = assay: Compound was evaluated for antitumor activity against 10e 6 L1210 cells implanted intraperitoneally into mice after treatment on days 1-5; summary of the method: as §2
L1210 [8] = assay: Compound was evaluated for antitumor activity against 10e 6 L1210 cells implanted intraperitoneally into mice after treatment on day 1(maximum percentage toxicity); summary of the method: as §1

Row | Substance | Optimal dose (L1210 [1]) | T/C (L1210 [2]) | T/C (L1210 [3]) | Optimal dose (L1210 [4]) | T/C (L1210 [5]) | Optimal dose (L1210 [6]) | Optimal dose (L1210 [7]) | T/C (L1210 [8])
1 | Dichloro-diammonium-platinum | 48 mg/kg | 193% | 164% | 20 mg/kg | 157% | 120 mg/kg | 12 mg/kg | 150%
2 | Dichloro-dibromo-diammonium platinum | 12 mg/kg |  |  |  | 129% |  | 0.75 mg/kg | 136%
3 | Tetrachloro-diammonium platinum | 32 mg/kg |  |  |  | 114% |  | 4 mg/kg | 121%
